Data: the M2OR odorant receptor database
Where a chain is given by its changes, count along the chain named.

How the values were obtained:
Details in all cases: stereoisomer not certain
[1] = target: T1, OR1G1 (Homo sapiens) (UniProt P47890)
T1 sequence (whole entry): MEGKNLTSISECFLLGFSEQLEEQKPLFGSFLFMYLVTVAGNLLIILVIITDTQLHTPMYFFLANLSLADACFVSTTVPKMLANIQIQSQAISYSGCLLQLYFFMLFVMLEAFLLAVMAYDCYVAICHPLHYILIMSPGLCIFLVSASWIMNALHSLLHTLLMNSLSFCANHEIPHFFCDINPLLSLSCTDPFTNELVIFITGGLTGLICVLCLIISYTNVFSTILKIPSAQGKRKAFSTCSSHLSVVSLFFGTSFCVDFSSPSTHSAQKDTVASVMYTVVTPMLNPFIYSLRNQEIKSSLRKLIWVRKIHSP
In short: (§1)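 Assay methods differ from source to source, frequently being transient luciferase assays in mammalian cell lines. For each receptor–molecule pair, the label responsive (active) applies when the original authors judged the measured signal statistically different from baseline, and non-responsive (inactive) applies otherwise.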

[2] = target: T2, OR1F12P (Homo sapiens) (UniProt Q8NHA8)
T2 sequence (whole entry): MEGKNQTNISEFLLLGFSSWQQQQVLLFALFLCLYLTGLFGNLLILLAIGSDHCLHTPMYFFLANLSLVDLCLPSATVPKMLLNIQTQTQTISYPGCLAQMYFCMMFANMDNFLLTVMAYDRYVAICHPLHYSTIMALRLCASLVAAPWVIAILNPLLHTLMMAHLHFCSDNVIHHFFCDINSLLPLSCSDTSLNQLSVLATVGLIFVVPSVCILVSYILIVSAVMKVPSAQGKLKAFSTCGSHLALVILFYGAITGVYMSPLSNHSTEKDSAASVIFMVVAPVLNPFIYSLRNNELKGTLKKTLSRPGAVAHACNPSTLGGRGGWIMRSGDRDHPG
In short: as §1

[3] = target: T3, OR1I1 (Homo sapiens) (UniProt O60431)
T3 sequence (whole entry): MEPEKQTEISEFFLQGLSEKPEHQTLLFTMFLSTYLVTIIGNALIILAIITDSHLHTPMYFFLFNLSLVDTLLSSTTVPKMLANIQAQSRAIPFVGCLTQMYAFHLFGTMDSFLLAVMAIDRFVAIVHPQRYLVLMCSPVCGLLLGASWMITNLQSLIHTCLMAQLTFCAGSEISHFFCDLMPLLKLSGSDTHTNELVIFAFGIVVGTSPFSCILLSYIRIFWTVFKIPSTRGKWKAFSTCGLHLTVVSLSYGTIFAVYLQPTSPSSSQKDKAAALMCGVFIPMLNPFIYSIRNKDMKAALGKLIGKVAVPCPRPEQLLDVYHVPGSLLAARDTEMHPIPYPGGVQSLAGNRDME
In short: as §1

[4] = target: T4, OR1J1 (Homo sapiens) (UniProt Q8NGS3)
T4 sequence (whole entry): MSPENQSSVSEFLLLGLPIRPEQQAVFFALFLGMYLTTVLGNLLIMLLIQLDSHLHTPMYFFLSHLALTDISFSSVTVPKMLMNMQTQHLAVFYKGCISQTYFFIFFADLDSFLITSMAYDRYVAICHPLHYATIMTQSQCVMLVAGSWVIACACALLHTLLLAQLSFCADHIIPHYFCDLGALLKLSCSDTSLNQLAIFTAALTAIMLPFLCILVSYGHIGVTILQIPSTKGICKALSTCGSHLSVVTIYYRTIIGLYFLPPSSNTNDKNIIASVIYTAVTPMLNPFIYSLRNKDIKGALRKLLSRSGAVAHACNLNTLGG
In short: as §1

[5] = target: T5, OR1J2 (Homo sapiens) (UniProt Q8NGS2)
T5 sequence (whole entry): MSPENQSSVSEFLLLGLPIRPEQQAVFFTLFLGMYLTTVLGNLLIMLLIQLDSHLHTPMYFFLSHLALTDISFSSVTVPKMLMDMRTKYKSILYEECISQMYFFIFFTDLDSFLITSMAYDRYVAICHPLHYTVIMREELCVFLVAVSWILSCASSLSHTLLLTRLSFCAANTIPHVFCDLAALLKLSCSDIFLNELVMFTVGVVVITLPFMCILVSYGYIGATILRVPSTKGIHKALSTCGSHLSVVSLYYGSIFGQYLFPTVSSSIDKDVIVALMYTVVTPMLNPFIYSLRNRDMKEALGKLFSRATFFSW
In short: as §1

[6] = target: T6, OR1J4 (Homo sapiens) (UniProt Q8NGS1)
T6 sequence (whole entry): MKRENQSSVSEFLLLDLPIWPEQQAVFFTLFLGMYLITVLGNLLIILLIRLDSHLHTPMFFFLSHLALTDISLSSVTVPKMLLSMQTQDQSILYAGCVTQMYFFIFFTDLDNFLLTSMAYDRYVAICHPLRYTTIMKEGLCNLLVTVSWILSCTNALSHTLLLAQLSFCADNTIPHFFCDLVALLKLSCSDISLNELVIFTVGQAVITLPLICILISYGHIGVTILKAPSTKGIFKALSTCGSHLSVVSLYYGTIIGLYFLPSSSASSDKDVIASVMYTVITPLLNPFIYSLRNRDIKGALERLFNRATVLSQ
In short: as §1

[7] = target: T7, OR1K1 (Homo sapiens) (UniProt Q8NGR3)
T7 sequence (whole entry): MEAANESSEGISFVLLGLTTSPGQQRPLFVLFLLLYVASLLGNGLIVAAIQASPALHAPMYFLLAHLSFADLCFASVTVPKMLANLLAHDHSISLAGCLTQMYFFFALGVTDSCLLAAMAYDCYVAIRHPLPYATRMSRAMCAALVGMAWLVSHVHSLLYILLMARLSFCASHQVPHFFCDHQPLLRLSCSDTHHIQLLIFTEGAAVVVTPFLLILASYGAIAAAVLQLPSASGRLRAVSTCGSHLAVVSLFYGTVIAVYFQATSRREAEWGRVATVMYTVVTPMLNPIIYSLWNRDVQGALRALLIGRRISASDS
In short: as §1

[8] = target: T8, OR1L1 (Homo sapiens) (UniProt Q8NH94)
T8 sequence (whole entry): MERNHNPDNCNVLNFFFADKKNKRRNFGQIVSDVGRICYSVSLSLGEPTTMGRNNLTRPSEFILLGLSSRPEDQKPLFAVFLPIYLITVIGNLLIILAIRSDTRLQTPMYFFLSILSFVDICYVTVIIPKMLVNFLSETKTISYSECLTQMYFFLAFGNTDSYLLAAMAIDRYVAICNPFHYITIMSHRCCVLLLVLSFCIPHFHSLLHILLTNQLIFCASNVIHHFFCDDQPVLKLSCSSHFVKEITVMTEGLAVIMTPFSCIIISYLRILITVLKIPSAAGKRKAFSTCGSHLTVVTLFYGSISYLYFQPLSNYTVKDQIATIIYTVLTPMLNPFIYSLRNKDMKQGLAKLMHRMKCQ
In short: as §1

[9] = target: T9, OR1L3 (Homo sapiens) (UniProt Q8NH93)
T9 sequence (whole entry): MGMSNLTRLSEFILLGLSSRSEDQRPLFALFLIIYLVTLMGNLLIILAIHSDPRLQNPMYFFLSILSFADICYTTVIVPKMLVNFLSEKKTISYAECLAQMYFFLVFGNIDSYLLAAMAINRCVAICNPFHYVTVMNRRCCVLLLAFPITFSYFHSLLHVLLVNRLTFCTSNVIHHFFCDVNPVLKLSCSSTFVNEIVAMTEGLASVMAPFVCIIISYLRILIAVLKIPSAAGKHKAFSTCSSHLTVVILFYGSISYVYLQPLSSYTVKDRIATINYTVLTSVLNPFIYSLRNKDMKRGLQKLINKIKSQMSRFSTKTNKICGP
In short: as §1

[10] = target: T10, OR1L4 (Homo sapiens) (UniProt Q8NGR5)
T10 sequence (whole entry): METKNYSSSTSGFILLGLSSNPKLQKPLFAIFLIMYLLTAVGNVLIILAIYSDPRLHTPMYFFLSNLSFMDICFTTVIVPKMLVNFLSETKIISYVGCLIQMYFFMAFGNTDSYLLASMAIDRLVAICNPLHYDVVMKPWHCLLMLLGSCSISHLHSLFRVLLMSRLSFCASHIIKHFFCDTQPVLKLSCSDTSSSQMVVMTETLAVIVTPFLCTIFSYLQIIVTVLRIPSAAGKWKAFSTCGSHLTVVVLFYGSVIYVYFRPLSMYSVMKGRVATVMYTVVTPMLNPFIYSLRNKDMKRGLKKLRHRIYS
In short: as §1

[11] = target: T11, OR1L6 (Homo sapiens) (UniProt Q8NGR2)
T11 sequence (whole entry): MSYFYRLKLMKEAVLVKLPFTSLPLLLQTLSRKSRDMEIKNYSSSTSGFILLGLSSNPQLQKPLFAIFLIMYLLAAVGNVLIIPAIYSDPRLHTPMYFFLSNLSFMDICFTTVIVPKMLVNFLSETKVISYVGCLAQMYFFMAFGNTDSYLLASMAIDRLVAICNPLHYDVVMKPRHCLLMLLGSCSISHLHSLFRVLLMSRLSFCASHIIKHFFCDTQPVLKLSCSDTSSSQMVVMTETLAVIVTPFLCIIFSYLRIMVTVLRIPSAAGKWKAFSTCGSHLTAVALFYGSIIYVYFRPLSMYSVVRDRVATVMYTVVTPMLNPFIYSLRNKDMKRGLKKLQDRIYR
In short: as §1

[12] = target: T12, OR1L8 (Homo sapiens) (UniProt Q8NGR8)
T12 sequence (whole entry): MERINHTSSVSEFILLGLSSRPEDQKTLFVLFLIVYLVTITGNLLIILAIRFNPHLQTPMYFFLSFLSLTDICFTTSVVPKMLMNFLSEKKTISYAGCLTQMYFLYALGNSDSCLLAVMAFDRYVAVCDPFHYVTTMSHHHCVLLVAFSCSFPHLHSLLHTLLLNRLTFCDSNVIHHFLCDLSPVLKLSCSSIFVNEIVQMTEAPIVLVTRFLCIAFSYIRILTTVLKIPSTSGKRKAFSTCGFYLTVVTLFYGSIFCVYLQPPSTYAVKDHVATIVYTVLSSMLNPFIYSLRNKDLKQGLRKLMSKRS
In short: as §1

[13] = target: T13, OR1M1 (Homo sapiens) (UniProt Q8NGA1)
T13 sequence (whole entry): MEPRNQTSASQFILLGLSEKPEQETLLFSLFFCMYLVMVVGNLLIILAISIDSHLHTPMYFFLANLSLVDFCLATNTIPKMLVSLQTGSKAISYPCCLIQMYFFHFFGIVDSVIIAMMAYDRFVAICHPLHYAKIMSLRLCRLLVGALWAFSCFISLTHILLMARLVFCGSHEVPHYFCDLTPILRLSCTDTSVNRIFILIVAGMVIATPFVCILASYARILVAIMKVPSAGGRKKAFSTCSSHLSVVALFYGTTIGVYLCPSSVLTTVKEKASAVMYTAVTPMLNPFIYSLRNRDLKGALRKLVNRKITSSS
In short: as §1

[14] = target: T14, OR1N1 (Homo sapiens) (UniProt Q8NGS0)
T14 sequence (whole entry): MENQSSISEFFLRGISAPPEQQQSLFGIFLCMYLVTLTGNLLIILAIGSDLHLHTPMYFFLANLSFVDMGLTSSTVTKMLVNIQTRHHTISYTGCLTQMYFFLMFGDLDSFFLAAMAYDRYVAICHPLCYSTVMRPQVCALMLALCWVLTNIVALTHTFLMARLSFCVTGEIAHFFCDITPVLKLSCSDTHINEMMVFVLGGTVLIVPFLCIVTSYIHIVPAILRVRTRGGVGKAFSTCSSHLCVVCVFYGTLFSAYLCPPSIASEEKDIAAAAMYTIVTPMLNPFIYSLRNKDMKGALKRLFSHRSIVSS
In short: as §1

[15] = tested on: T15, OR1F1
T15 sequence (whole entry): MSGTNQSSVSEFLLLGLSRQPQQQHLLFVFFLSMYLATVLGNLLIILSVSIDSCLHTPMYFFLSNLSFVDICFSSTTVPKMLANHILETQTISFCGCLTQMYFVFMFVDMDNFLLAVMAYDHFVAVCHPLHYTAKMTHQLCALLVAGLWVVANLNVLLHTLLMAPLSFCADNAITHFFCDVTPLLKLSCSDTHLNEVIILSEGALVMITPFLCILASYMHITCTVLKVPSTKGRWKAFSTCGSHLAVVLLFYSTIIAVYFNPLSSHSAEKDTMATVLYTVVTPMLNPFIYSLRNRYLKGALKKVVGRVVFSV
In short: as §1

[16] = tested on: T16, OR1L1
T16 sequence (whole entry): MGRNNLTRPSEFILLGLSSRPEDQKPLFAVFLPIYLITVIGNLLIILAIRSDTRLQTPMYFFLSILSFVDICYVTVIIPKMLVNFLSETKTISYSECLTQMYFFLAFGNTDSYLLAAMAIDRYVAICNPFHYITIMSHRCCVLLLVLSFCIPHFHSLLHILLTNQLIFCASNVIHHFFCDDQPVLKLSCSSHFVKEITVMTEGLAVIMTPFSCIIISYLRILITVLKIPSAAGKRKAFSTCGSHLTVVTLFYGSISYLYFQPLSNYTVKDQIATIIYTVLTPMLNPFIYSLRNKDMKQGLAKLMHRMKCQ
In short: as §1

[17] = tested on: T17, OR1L4
T17 sequence (whole entry): T10 sequence (whole entry) with G234R
In short: as §1

[18] = tested on: T18, OR1L6
T18 sequence (whole entry): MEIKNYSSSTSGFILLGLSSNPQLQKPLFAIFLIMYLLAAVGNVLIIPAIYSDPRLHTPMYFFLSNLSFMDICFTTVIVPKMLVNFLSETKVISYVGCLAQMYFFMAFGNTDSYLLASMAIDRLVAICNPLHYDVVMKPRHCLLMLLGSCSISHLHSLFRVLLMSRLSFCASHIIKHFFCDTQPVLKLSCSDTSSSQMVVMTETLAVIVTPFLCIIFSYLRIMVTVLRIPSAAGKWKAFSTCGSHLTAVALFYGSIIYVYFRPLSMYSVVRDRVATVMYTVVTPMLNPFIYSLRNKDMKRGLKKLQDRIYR
In short: as §1

[19] = tested on: T19, OR1L8 T27P R211P
T19 sequence (whole entry): T12 sequence (whole entry) with T27P, R211P
In short: as §1

[20] = tested on: T20, OR1N2 W37R
T20 sequence (whole entry): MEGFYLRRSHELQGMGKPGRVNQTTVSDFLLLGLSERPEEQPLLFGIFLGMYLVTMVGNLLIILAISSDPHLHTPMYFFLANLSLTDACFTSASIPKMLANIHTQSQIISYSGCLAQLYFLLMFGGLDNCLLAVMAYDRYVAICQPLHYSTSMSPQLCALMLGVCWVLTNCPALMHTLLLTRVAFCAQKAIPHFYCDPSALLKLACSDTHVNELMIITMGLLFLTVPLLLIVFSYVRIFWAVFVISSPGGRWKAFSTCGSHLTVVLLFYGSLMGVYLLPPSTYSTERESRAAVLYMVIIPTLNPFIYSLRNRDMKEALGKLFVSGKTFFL
In short: as §1

Measured: odorant receptor agonist call

O=C(O)C=Cc1ccccc1
inactive: [1]

c1ccc2ncccc2c1
active: [1]

c1ccc2[nH]ccc2c1
inactive: [1]

CCCCCC(=O)C(C)C(C)=O (stereo unspecified)
not listed: [15] | [16] | [17] | [18] | [19] | [20]
inactive: all other assays above

CC(=O)OCCC(C)C
active: [1]

CCC1OC(=O)C(O)=C1C (stereo unspecified)
not listed: [8] | [11]
inactive: all other assays above
